Experimental data reported in BindingDB's records for doi:10.1021/acs.jmedchem.5b01961 (Catabasis Pharmaceuticals, 2016).

Molecular target: T1, Sterol regulatory element-binding protein 2 (Homo sapiens, UniProt Q12772)
T1 sequence (Q12772 whole entry): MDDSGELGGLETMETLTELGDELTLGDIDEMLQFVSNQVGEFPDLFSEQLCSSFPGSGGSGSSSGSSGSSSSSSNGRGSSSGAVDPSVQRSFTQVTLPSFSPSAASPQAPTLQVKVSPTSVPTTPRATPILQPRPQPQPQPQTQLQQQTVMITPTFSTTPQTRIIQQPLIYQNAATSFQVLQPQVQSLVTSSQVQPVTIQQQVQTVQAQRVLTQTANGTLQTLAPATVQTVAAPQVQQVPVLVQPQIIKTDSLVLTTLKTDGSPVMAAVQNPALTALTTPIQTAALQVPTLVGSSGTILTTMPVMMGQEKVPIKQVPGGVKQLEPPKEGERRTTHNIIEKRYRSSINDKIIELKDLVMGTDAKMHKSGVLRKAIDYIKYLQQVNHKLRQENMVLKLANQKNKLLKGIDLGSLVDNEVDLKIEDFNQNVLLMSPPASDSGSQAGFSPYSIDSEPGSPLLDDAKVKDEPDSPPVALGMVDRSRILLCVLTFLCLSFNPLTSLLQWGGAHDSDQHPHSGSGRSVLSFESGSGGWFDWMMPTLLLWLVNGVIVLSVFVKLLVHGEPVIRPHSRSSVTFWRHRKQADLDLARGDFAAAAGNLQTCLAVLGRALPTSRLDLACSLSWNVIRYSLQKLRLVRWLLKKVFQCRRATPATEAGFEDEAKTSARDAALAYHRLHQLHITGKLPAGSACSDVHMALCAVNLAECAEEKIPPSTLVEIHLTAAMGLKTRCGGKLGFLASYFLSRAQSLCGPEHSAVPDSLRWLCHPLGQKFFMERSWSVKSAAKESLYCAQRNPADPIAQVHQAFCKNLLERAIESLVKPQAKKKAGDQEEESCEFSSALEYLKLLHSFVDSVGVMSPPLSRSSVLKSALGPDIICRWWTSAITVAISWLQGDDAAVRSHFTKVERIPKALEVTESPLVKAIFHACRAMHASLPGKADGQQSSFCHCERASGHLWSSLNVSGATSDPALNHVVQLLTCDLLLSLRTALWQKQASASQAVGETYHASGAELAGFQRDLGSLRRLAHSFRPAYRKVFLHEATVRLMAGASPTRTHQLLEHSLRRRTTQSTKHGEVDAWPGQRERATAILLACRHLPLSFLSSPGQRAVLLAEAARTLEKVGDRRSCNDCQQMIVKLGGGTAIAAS
Test: Inhibition of SREBP2 in human HepG2 cells assessed as reduction of PCSK9 secretion after 16 hrs by ELISA
Summary of the method: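 HepG2 cells treated with compound; secreted PCSK9 in culture supernatants measured with a human-specific PCSK9 ELISA.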

Q: `CC/C=C\C/C=C\C/C=C\C/C=C\C/C=C\CCCC(=O)NCCNC(=O)c1cccnc1` was tested. Which IC50 did it give?
A: 17 µM
